Data on eleven sequences can be found in the EternaBench riboswitch data.

This data set has as its system MS2 coat protein. Nature of the data set: apparent Kd, MS2 coat protein; higher = weaker binding; RNA-MaP array; tryptophan 2.4 mM where present. In a few lines: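 The apparent Kd comes from binding curves fitted cluster by cluster, filtered, and summarised as a median. Those curves followed SNAP-549-labelled MS2 coat protein from 0.7 or 1.5 nM, doubling to 3 µM, on Illumina sequencing-chip clusters where stalled E. coli RNA polymerase had transcribed the designs, without and then with constant ligand. The buffer was 100 mM Tris-HCl pH 7.5, 80 mM KCl, 4 mM MgCl2, BSA, DTT, yeast tRNA and Tween-20, and green signal was normalised to red-channel RNA signal and control-cluster median Fmax.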

Setting [1] is: designed as: OFF switch for tryptophan, no ligand.
The mark [2] stands for this setting: ligand present: tryptophan, designed as: OFF switch for tryptophan.
Where [3] appears, read: designed as: ON switch for tryptophan, no ligand.
[4] abbreviates: ligand present: tryptophan, designed as: ON switch for tryptophan.

A word on the apparent Kd: it is a dissociation constant that holds for the conditions of the assay. As for “CACGAAAGAUCGGCCGCCACUAAUCGAUGUGUUCUUUCACAUGAGGAUCACCCAUGUUCUUGCGUUAGGACCGGGAUUGAGCGUG”, the “apparent Kd” value is, setting by setting: under setting [1], 38.7 nM; under setting [2], 31.9 nM.
For “GAGCUCGUGGACUGGCGUGCUCCGCUCCGUCGAGGACCGGUACGGCCGCCACUCGACAUGAGGAUCACCCAUGUGUGAGCUCGCU”, in that order: 75.3 nM and 54.2 nM.
Regarding “CACAGUGCGAAUUUGAAAUCGCACGAUCCUCGAGGACCGGUACGGCCGCCACUCGCGCGGGUCGUACAUGAGGAUCACCCAUGUC”, the “apparent Kd” value under setting [3] was 317 nM and the “apparent Kd” value under setting [4] stood at 545 nM.
Turning to “ACAUUGCGCACGGCCGCCACUGGCUAUAGAUUUAUAGCAUUAAUGAACAUGAGGAUCACCCAUGUCAGGACCGGGUGCGAACCAU”, the “apparent Kd” value under setting [3] was 17.3 nM and the “apparent Kd” value under setting [4] turned out to be 19.7 nM.
The corresponding values for “AACAUCACAACGGCCGCCACUGCACAUGACAACAUGAGGAUCACCCAUGUGGAUCACCCAUGUCCCAGGACCGGGUUAUGAGGAU” are 29.1 nM and 25.9 nM.
Regarding “ACAUGAGGAUCACCCAUGUGUGUAAAUCCUCGAGGACCGGUACGGCCGCCACUCGAUCGAGUGUAAGUUGAAUGUAACAUUCAAC”, the “apparent Kd” value was 88.4 nM under setting [3] and 70.5 nM under setting [4].
In the case of “AAUUAAACAUCGGCCGCCACUUACUCAUGAGGUAACAACAUGAGGAUCACCCAUGUUUGAGGAUCAAGGACCGGGAUGUAAUAAU”, the “apparent Kd” value by setting is: under setting [3], 31.3 nM; under setting [4], 22.6 nM.
“UUAUAAGUACCGGUCCUCAGAUCCUCAUGACGAGGACCGGUACGGCCGCCACUCGAAACAUGAGGAUCACCCAUGUAAUAACAUU”: the “apparent Kd” value under setting [1] came out at 20 nM and the “apparent Kd” value under setting [2] is 20.1 nM.
As for “GCCGGUACGUCGGCAAAGCCGAUGUGCCAGCGAGGACCGGUACGGCCGCCACUCGUACAUGAGGAUCACCCAUGUCCGGUCCGGC”, the “apparent Kd” value reads like this: under setting [3], 44.7 nM; under setting [4], 49 nM.
With “GGUACAUGAGGAUCACCCAUGUAUUGGUACCGAGGACCGGUACGGCCGCCACUCGCAUGACAUGAGGAUCACCCAUGUGAAACCU”, the “apparent Kd” value under setting [3] was found to be 52.5 nM and the “apparent Kd” value under setting [4] came to 66.5 nM.
For the sequence “UAUAUAUAUCACUAACUGUUCUUGAGGUCUCGAGGACCGGUACGGCCGCCACUCGGGCCGCCUCACAUGAGGAUCACCCAUGUCC”, the “apparent Kd” value under setting [1] is 56.4 nM and the “apparent Kd” value under setting [2] is 68.2 nM.
